The values that follow come from ChEMBL document CHEMBL1268816, “Discovery of a series of potent, orally active α,α-disubstituted piperidine NK(1) antagonists” (Bioorg Med Chem Lett, 2010).

The target of data set [1] is Substance-P receptor (Homo sapiens, UniProt P25103). The data set can be described thus: Displacement of [3H]SAr-Met from human recombinant NK1 receptor expressed in CHO cells. It counts as cell-based. The method, boiled down: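 Membranes from CHO cells expressing recombinant human NK1 receptor; radioligand [3H]-Sar-Met substance P used near its experimentally derived Kd. Ki derived by Cheng–Prusoff equation. Binding values are the average of two or three independent determinations.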

Data set [2] has as its system Meriones unguiculatus. In words: Inhibition of GR-73632-induced foot tapping in Mongolian gerbil assessed as duration of repetitive hind foot tapping pretreated at 0.1 mg/kg, icv before GR-73632 challenge measured after 4 hrs. Type of data set: functional. The note with it: oral, in the assay text read “po” for “icv”. The method, boiled down:
(§1)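 Female Mongolian gerbils given NK1 agonist GR73632 (3 pmol) by icv injection. Test antagonists given orally in 0.4% methylcellulose in distilled water at the indicated dose, at various pretreatment times before agonist. After recovery from anesthesia, animals observed 5 min in clear boxes and hind-foot tapping duration timed. Result expressed as % decrease versus vehicle-treated controls.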

In data set [3] the test system is Meriones unguiculatus. The data set can be described thus: Inhibition of GR-73632-induced foot tapping in Mongolian gerbil assessed as duration of repetitive hind foot tapping pretreated at 0.3 mg/kg, icv before GR-73632 challenge measured after 4 hrs. Type of data set: functional. The conditions noted are these: oral, in the assay text read “po” for “icv”. The method, boiled down:
as §1

Data set [4] has as its system Meriones unguiculatus. The data set can be described thus: Inhibition of GR-73632-induced foot tapping in Mongolian gerbil assessed as duration of repetitive hind foot tapping pretreated at 1 mg/kg, icv before GR-73632 challenge measured after 4 hrs. It counts as functional. The note with it: oral, in the assay text read “po before” for “icv before”. The method, boiled down:
as §1

A short description of data set [5]: AUC (0 to 6 hrs) in rat at 10 mg/kg, po. Type of data set: ADME, organism-based. The arrangement: time < 6 hr, dose 10 mg/kg, route oral. The conditions noted are these: plasma. The method, boiled down: (§2)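 Rat pharmacokinetics after oral dosing at 10 mpk (unless otherwise specified), vehicle 20% HPBCD.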
A short description of data set [6]: Oral bioavailability in rat at 10 mg/kg. It counts as ADME, organism-based. The note with it: in vivo. The method, boiled down: as §2
The nature of data set [7]: Half life in rat at 10 mg/kg, po. It counts as ADME, organism-based. Set-up: dose 10 mg/kg, route oral. The conditions noted are these: in vivo. The method, boiled down: as §2
The nature of data set [8]: AUC (0 to 6 hrs) in rat at 5 mg/kg, po after 24 hrs. Type of data set: ADME, organism-based. Set-up: time < 6 hr, dose 5 mg/kg, route oral. The conditions noted are these: plasma.
Data set [9] is described as follows: AUC (0 to 6 hrs) in rat at 10 mg/kg, po after 6 hrs. It counts as ADME, organism-based. The arrangement: time < 6 hr, dose 10 mg/kg, route oral. The note with it: plasma. The method, boiled down: as §2

Substance-P receptor, sequence (P25103 whole entry): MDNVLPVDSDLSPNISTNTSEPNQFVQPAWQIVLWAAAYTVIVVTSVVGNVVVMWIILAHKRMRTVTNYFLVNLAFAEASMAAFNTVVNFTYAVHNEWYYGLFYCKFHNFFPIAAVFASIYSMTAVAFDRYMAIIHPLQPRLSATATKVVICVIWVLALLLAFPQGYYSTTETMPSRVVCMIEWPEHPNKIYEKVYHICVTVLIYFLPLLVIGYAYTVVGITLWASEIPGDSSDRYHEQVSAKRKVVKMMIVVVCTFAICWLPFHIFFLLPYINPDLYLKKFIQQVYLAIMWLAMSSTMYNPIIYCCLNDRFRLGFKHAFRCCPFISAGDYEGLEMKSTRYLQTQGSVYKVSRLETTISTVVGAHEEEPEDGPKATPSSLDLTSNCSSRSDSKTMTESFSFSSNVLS

Turning to `FC(F)(F)c1cc(COCC2(c3ccccc3)CCCCN2)cc(C(F)(F)F)c1` (configuration not stated), the Ki in data set [1] was found to be 1 nM.
As for `CCC(=O)N[C@H]1CC[C@@](CO[C@H](C)c2cc(C(F)(F)F)cc(C(F)(F)F)c2)(c2ccccc2)NC1`, in [2], the inhibition in vivo at 0.1 mg/kg was found to be 50%. The Ki in data set [1] was 0.29 nM. Moreover, in [3], the inhibition in vivo at 0.3 mg/kg amounted to 93%. The inhibition in vivo at 1 mg/kg in [4] is 100%. In data set [5], the area under the curve AUC(0-t) at 6 h stood at 1950 ng·h/mL.
With `CC(=O)N[C@@H]1CC[C@@](CO[C@H](C)c2cc(C(F)(F)F)cc(C(F)(F)F)c2)(c2ccccc2)NC1`, the Ki in data set [1] is 0.35 nM. The inhibition in vivo at 0.3 mg/kg in [3] amounted to 36%. For the same compound, in data set [4], the inhibition in vivo at 1 mg/kg was 76%. In addition, the area under the curve AUC(0-t) at 6 h in data set [5] worked out at 795 ng·h/mL.
For `C[C@@H](OC[C@@]1(c2ccccc2)CC[C@H](NC(=O)C2CC2)CN1)c1cc(C(F)(F)F)cc(C(F)(F)F)c1` the same measures were 0.23 nM, 79%, 100% and 5260 ng·h/mL.
Regarding `CC(=O)N[C@H]1CC[C@@](CO[C@H](C)c2cc(C(F)(F)F)cc(C(F)(F)F)c2)(c2ccccc2)NC1`, in data set [2], the inhibition in vivo at 0.1 mg/kg turned out to be 83%. Also, in [1], the Ki is 0.15 nM. The inhibition in vivo at 0.3 mg/kg in [3] came to 99%. For the same compound, the bioavailability in data set [6] amounted to 63%. Also, the half-life in data set [7] is 3.2 h. In data set [4], the inhibition in vivo at 1 mg/kg amounted to 100%. For the same compound, the exposure AUC(0-t) at 6 h in [5] was 10000 ng·h/mL.
Take `C[C@@H](OC[C@@]1(c2ccccc2)CC[C@H](C(N)=O)CN1)c1cc(C(F)(F)F)cc(C(F)(F)F)c1`: the inhibitory constant (Ki) in data set [1] came to 0.22 nM. In addition, the inhibition in vivo at 0.3 mg/kg in data set [3] came out at 82%. The compound further displayed an exposure AUC(0-t) at 6 h in data set [8] of 2600 ng·h/mL. In data set [6], this compound yielded a bioavailability of 68%. In [7], this compound showed a half-life of 3.4 h. Also, the inhibition in vivo at 1 mg/kg in data set [4] came out at 92%.
With `C[C@@H](OC[C@@]1(c2ccccc2)CC[C@H](NC(N)=O)CN1)c1cc(C(F)(F)F)cc(C(F)(F)F)c1`, the inhibitory constant (Ki) in data set [1] stood at 0.69 nM. Further, in data set [3], the inhibition in vivo at 0.3 mg/kg came to 6%. For the same compound, the inhibition in vivo at 1 mg/kg in data set [4] turned out to be 96%. Also, in data set [5], the AUC(0-t) at 6 h was 6040 ng·h/mL.
With `C[C@@H](OC[C@@]1(c2ccccc2)CC[C@H](N2CCNC2=O)CN1)c1cc(C(F)(F)F)cc(C(F)(F)F)c1`, the inhibition constant Ki in data set [1] is 0.59 nM. Besides, the inhibition in vivo at 0.3 mg/kg in data set [3] was found to be 71%. For the same compound, in data set [4], the inhibition in vivo at 1 mg/kg turned out to be 86%.
For the compound `C[C@@H](OC[C@@]1(c2ccccc2)CCCCN1)c1cc(C(F)(F)F)cc(C(F)(F)F)c1`, the Ki in [1] was determined as 0.3 nM.
Regarding `CCNC(=O)[C@@H]1CC[C@@](CO[C@H](C)c2cc(C(F)(F)F)cc(C(F)(F)F)c2)(c2ccccc2)NC1`, the Ki in data set [1] was 1.13 nM. For the same compound, the inhibition in vivo at 1 mg/kg in data set [4] was 78%.
For `C[C@@H](OC[C@@]1(c2ccccc2)CC[C@H](Nc2ncccn2)CN1)c1cc(C(F)(F)F)cc(C(F)(F)F)c1` the same measures were 0.33 nM and 5%.
Turning to `CNC(=O)[C@@H]1CC[C@@](CO[C@H](C)c2cc(C(F)(F)F)cc(C(F)(F)F)c2)(c2ccccc2)NC1`, the inhibitory constant (Ki) in [1] amounted to 0.56 nM. In data set [9], this compound gave an AUC(0-t) at 6 h of 166 ng·h/mL. The inhibition in vivo at 1 mg/kg in data set [4] amounted to 80%.
In the case of `C[C@@H](OC[C@@]1(c2ccccc2)CC[C@H](NS(C)(=O)=O)CN1)c1cc(C(F)(F)F)cc(C(F)(F)F)c1`, the Ki in data set [1] was 1.03 nM. Also, the inhibition in vivo at 0.3 mg/kg in data set [3] came to 25%. Moreover, the inhibition in vivo at 1 mg/kg in data set [4] is 90%. This compound also had an exposure AUC(0-t) at 6 h in data set [5] of 5940 ng·h/mL.
As to `C[C@@H](OC[C@@]1(c2ccccc2)CC[C@@H](C(N)=O)CN1)c1cc(C(F)(F)F)cc(C(F)(F)F)c1`, in data set [1], the inhibitory constant (Ki) was 0.19 nM. The compound further showed an area under the curve AUC(0-t) at 6 h in data set [9] of 1690 ng·h/mL. In [3], the inhibition in vivo at 0.3 mg/kg came out at 75%. Moreover, the inhibition in vivo at 1 mg/kg in data set [4] stood at 90%.
On to `C[C@@H](OC[C@@]1(c2ccccc2)CC[C@H](N2CCCC2=O)CN1)c1cc(C(F)(F)F)cc(C(F)(F)F)c1`, for which, in data set [1], the Ki is 0.26 nM. The inhibition in vivo at 1 mg/kg in data set [4] worked out at 61%. The compound also displayed an AUC(0-t) at 6 h in [5] of 13800 ng·h/mL.
Take `C[C@@H](OC[C@@]1(c2ccccc2)CC[C@@H](C(=O)NC2CC2)CN1)c1cc(C(F)(F)F)cc(C(F)(F)F)c1`: the Ki in [1] was determined as 0.4 nM. The inhibition in vivo at 1 mg/kg in data set [4] stood at 69%.
For `C[C@@H](OC[C@@]1(c2ccccc2)CC[C@H](C(=O)NC2CC2)CN1)c1cc(C(F)(F)F)cc(C(F)(F)F)c1`, the inhibitory constant (Ki) in [1] was 0.34 nM. For the same compound, in [9], the AUC(0-t) at 6 h came out at 1940 ng·h/mL. For the same compound, the inhibition in vivo at 1 mg/kg in data set [4] amounted to 45%.
For the compound `CCNC(=O)[C@H]1CC[C@@](CO[C@H](C)c2cc(C(F)(F)F)cc(C(F)(F)F)c2)(c2ccccc2)NC1`, the Ki in [1] was 0.37 nM. The compound further displayed an area under the curve AUC(0-t) at 6 h in data set [9] of 3680 ng·h/mL. In addition, the inhibition in vivo at 0.3 mg/kg in data set [3] turned out to be 28%. Moreover, the inhibition in vivo at 1 mg/kg in data set [4] was determined as 92%.
Turning to `CNC(=O)[C@H]1CC[C@@](CO[C@H](C)c2cc(C(F)(F)F)cc(C(F)(F)F)c2)(c2ccccc2)NC1`, the Ki in data set [1] came out at 0.26 nM. For the same compound, the inhibition in vivo at 0.3 mg/kg in [3] was 29%. Besides, the inhibition in vivo at 1 mg/kg in data set [4] came to 91%.
For `C[C@@H](OC[C@@]1(c2ccccc2)CC[C@H](NC2=NCCO2)CN1)c1cc(C(F)(F)F)cc(C(F)(F)F)c1`, the inhibition constant Ki in [1] was 0.28 nM. Besides, in [4], the inhibition in vivo at 1 mg/kg is 37%.
